How the values were obtained:
[1] = biological target: T1, Epidermal growth factor receptor (Homo sapiens, UniProt P00533); assay: Inhibition of epidermal growth factor receptor (EGFr) using ATP substrate
Method in brief: (§1)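 EGFr came from membrane vesicles shed by human A431 carcinoma cells. Activity was measured as 32P-phosphate transfer from ATP into a TCA-precipitable glutamate/tyrosine (4:1) random copolymer. ATP or peptide polymer substrate was varied. Ki was obtained by nonlinear regression with Cleland's equations, comparing slope and intercept determinations to assign the inhibition type.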

[2] = biological target: T1, Epidermal growth factor receptor; assay: Inhibition of epidermal growth factor receptor (EGFr) using peptide substrate; method in brief: as §1
[3] = biological target: T1, Epidermal growth factor receptor; assay: Inhibition of epidermal growth factor receptor (EGFr)
[4] = biological target: T2, Platelet-derived growth factor receptor beta (Mus musculus, UniProt P05622); assay: Inhibition of Platelet-derived growth factor receptor beta (PDGFr)
T2 sequence (P05622 whole entry): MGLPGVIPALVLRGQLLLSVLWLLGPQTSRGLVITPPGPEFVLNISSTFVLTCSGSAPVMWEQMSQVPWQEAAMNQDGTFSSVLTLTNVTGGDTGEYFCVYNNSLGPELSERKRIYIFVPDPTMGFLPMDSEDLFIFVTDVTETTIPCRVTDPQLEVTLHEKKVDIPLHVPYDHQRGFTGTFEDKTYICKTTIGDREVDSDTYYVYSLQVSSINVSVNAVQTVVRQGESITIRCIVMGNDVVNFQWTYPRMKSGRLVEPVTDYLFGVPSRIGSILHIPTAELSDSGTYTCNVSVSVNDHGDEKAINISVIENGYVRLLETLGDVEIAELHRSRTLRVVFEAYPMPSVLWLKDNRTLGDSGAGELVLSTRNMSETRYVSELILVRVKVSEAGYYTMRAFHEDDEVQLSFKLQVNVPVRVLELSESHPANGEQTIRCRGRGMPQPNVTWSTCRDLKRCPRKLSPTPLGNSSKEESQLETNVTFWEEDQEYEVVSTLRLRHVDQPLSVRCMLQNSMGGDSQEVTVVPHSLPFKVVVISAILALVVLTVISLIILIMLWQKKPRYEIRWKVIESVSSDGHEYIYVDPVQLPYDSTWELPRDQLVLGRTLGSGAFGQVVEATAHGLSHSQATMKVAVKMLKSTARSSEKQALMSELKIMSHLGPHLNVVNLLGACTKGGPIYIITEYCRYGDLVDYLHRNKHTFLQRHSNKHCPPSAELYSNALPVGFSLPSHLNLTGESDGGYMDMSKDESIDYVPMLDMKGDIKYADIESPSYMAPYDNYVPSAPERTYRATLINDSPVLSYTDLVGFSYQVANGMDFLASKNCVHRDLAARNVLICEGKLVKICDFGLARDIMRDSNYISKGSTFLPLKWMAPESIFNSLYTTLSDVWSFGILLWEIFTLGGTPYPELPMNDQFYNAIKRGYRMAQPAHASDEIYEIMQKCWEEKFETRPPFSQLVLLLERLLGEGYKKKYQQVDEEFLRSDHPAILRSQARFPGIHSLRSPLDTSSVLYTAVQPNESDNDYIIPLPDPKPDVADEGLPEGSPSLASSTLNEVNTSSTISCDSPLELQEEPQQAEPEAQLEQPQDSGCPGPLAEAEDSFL
Method in brief: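 Full-length mouse PDGF-β receptor was overexpressed in baculovirus-infected insect cells and assayed as cell lysates. Read-out was 32P-phosphate transfer from ATP into TCA-precipitable poly(Glu,Tyr) 4:1. IC50 values are means of duplicates from at least two separate experiments.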

[5] = Inhibition of Src tyrosine kinase
Method in brief: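 v-src protein came from baculovirus-infected insect cells. Kinase activity was measured as 32P incorporation from ATP into TCA-precipitable random Glu/Tyr (4:1) copolymer. IC50 values are means of duplicates from at least two separate experiments.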

[6] = Inhibition of Src tyrosine kinase using ATP substrate
Method in brief: (§2)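 v-src kinase inhibition kinetics were run with either ATP or the Glu/Tyr peptide polymer substrate varied. Ki (µM) was obtained by nonlinear regression using Cleland's equations. Inhibition type was assigned by comparing Ki values from slope and intercept determinations.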

[7] = Inhibition of Src tyrosine kinase using peptide substrate; method in brief: as §2
A-431 [8] = assay: In vivo activity against human A431 epidermoid xenograft, net cell kill at 0.5 mg/kg/day administered subcutaneously for 1-27 days; assay type: functional; settings: route subcutaneous
Method in brief: (§3)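 Nude mice (NCr nu/nu), 18-22 g, randomized, implanted sc in the right axilla with serially passaged A431 tumor fragments on day 0. Dosing was by ip bolus or continuous sc Alzet miniosmotic pump infusion, by average cage weight. Vehicle was distilled H2O or 10% DMA in 50 mM lactic acid buffer, pH 4.0, depending on compound. Net cell kill = net log reduction in tumor burden between first and last treatments.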

A-431 [9] = assay: In vivo activity against human A431 epidermoid xenograft, net cell kill at 0.5 mg/kg/day administered subcutaneously for 9-15 days; assay type: functional; settings: route subcutaneous; method in brief: as §3
C6 [10] = assay: In vivo activity against C6 glioma xenograft, net cell kill at 1.8 mg/kg administered intraperitoneally for 9 days; assay type: functional; settings: route intraperitoneal
Method in brief: (§4)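 […] C6 glioma xenograft, serially passaged in NCr nu/nu nude mice, implanted sc as tumor fragments in the right axilla on day 0. Mice weighed 18-22 g and were randomized. Dosing was ip bolus on a d1-9 daily schedule in 10% DMA in 50 mM lactic acid buffer, pH 4.0, by average cage weight. Weight change is the maximum treatment-related weight loss in the growth delay assay.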

A-431 [11] = assay: In vivo activity against human A431 epidermoid xenograft, weight change after 0.5 mg/kg/day sc dose for 9-15 days; assay type: functional; settings: route subcutaneous
Method in brief: (§5)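 Nude mice (NCr nu/nu, 18-22 g) bearing sc A431 fragments in the right axilla (day 0) received continuous sc infusion from an Alzet miniosmotic pump implanted under ketamine-xylazine. Pumps were removed or replaced under lidocaine-epinephrine for longer therapy, in 7-day and 27-day studies. Daily dose was the maximum deliverable without significant precipitation. Weight change was taken as the maximum treatment-related loss.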

C6 [12] = assay: In vivo activity against C6 glioma xenograft, weight change after 1.8 mg/kg ip dose for 9 days; assay type: functional; settings: route intraperitoneal; method in brief: as §4
[13] = biological target: T2, Platelet-derived growth factor receptor beta; assay: Inhibition of platelet-derived growth factor receptor (PDGFr) autophosphorylation; assay type: functional
Method in brief: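 Swiss 3T3 fibroblasts were treated 2 h with a range of compound concentrations, then stimulated 5 min with growth factor. Receptor tyrosine phosphorylation was assessed by cell extraction and western blotting.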

[14] = Inhibition of mouse Swiss 3T3 fibroblasts proliferation; assay type: functional, cell-based
Method in brief: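 Swiss 3T3 mouse fibroblast growth assay. IC50 is the concentration reducing cell growth rate by 50%, as the mean of duplicates from at least two separate experiments.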

[15] = biological target: Fibroblast growth factor receptor (Mus musculus, UniProt P21803+Q03142+P16092+Q61851); assay: Inhibition of fibroblast growth factor (bFGF)-mediated autophosphorylation of FGF-R in Swiss 3T3 mouse fibroblasts; assay type: functional
Method in brief: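 Swiss 3T3 fibroblasts were treated 2 h with a range of compound concentrations, then stimulated for 5 min with growth factor (bFGF). Receptor tyrosine phosphorylation was read by extraction and western blotting.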

[16] = Inhibition of DNA synthesis; assay type: functional
Method in brief: (§6)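 Log-phase cells were drug-treated for 2 h, then exposed for 2 h to 1 µM [methyl-3H]thymidine (DNA), [5-3H]uridine (RNA) or (S)-[4,5-3H]leucine (protein), each at 1 µCi/nmol. Cells were trypsinized into ice-cold 15% TCA, and precipitates were collected on glass-fibre filters, washed, and counted by scintillation.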

[17] = Inhibition of RNA synthesis; assay type: functional; method in brief: as §6
[18] = Inhibition of protein synthesis; assay type: functional; method in brief: as §6
[19] = biological target: Epidermal growth factor receptor (Mus musculus) (UniProt Q01279); assay: Inhibition of epidermal growth factor receptor (EGFr) autophosphorylation
Chain of Epidermal growth factor receptor (Mus musculus) (Q01279 whole entry, looked up): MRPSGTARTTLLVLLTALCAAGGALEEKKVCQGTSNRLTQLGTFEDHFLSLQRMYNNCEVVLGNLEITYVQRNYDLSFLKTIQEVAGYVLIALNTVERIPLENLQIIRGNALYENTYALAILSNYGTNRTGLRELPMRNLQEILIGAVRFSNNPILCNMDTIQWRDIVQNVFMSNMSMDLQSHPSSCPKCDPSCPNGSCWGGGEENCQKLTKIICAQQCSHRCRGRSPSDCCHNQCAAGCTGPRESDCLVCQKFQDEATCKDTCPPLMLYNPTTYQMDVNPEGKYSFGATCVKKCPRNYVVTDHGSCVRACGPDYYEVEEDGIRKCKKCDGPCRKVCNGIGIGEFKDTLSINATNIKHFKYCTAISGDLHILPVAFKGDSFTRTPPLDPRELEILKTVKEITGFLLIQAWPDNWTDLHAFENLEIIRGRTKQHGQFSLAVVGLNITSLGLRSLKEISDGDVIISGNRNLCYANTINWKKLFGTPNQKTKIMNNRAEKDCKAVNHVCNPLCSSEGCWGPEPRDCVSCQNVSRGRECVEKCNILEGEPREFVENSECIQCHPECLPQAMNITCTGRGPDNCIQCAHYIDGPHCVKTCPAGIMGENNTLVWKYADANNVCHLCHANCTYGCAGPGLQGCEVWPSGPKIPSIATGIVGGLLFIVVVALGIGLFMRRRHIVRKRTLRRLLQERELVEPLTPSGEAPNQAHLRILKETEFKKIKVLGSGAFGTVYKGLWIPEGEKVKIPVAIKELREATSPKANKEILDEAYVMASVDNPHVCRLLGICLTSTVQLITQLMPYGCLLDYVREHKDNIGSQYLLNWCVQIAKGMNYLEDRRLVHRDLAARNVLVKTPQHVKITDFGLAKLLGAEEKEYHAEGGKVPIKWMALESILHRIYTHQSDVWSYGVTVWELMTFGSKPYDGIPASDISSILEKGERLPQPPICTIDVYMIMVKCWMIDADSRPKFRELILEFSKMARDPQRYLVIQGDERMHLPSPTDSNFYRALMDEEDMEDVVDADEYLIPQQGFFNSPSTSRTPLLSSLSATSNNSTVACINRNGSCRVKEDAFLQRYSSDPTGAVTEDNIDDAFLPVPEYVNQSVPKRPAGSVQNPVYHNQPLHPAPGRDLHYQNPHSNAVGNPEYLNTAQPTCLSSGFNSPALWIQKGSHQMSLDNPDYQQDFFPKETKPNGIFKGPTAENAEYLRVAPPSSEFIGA

C6 [20] = assay: In vivo activity against C6 glioma xenograft, tumor growth delay (T-C, days) at 1.8 mg/kg ip dose for 9 days; settings: route intraperitoneal
A-431 [21] = assay: In vivo activity against human A431 epidermoid xenograft, tumor growth delay (T-C) at 0.5 mg/kg/day administered subcutaneously for 9-15 days; settings: route subcutaneous
A-431 [22] = assay: In vivo activity against human A431 epidermoid xenograft, tumor growth delay (T-C, days) at 0.5 mg/kg/day administered subcutaneously for 1-27 days; settings: route subcutaneous
A-431 [23] = assay: In vivo activity against human A431 epidermoid xenograft, weight change after 0.5 mg/kg/day sc dose for 1-27 days; assay type: functional, organism-based; method in brief: as §5

T1 sequence (P00533 whole entry): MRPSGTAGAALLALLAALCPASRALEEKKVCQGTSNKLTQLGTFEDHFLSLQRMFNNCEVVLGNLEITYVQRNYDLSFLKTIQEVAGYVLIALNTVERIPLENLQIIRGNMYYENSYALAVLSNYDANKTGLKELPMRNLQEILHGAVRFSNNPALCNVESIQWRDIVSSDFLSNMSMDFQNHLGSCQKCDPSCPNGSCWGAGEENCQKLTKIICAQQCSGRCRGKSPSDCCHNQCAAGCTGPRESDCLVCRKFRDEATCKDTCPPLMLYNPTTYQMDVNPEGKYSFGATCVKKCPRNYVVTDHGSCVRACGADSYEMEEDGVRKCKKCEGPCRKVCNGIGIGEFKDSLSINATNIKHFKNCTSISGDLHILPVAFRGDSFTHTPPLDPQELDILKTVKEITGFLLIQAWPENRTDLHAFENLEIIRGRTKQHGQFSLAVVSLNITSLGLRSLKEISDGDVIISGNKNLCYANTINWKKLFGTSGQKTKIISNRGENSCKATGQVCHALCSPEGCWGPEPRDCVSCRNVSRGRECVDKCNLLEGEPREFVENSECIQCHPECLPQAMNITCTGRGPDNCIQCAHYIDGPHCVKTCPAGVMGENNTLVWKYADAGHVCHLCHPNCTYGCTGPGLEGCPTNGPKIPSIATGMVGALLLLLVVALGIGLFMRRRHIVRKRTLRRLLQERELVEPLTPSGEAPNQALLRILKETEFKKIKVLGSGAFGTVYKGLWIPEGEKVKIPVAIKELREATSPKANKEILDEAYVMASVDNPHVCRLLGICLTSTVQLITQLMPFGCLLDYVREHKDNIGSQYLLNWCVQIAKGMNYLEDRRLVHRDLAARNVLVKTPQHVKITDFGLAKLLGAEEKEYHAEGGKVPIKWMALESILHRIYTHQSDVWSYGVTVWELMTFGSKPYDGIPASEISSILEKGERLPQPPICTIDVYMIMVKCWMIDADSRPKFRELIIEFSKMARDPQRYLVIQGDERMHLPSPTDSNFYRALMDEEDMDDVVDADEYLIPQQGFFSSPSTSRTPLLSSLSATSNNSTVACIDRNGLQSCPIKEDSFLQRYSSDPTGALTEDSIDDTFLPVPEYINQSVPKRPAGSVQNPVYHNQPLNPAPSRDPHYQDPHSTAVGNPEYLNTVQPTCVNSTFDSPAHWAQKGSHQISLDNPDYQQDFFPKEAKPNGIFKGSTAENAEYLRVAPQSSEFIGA

SMILES	IC50 [3] [µM]	IC50 [4] [µM]	IC50 [5] [µM]	IC50 ([14]; Mus musculus) [µM]	also measured
CNC(=O)c1c(SSc2c(C(=O)NC)c3ccccc3n2C)n(C)c2ccccc12	6.9	28.1	6.7		Ki [1]: 2.3 µM; Ki [2]: 3.9 µM; Ki [6]: 8 µM; Ki [7]: 1.4 µM
O=C(NCc1ccccc1)[C@H](Cc1c([Se]c2[nH]c3ccccc3c2C[C@@H](NC(=O)C(F)(F)F)C(=O)NCc2ccccc2)[nH]c2ccccc12)NC(=O)C(F)(F)F	> 50	> 50	> 50		
N[C@H](Cc1c([Se][Se]c2[nH]c3ccccc3c2C[C@H](N)C(=O)NCc2ccccc2)[nH]c2ccccc12)C(=O)NCc1ccccc1 (stereo in doubt; 33) [listing 1 of 2 here]	0.9	14.1	2	0.54	Net cell kill (A-431 [8]): -0.4 log10; Net cell kill (A-431 [9]): -0.2 log10; Net cell kill (C6 [10]): -0.2 log10; Weight change (A-431 [11]): -0.2 g; Weight change (C6 [12]): -0.9 g; IC50 [13]: 0.57 µM; IC50 [15]: 0.2 µM; IC50 [16]: 0.18 µM; IC50 [17]: 0.35 µM; IC50 [18]: 0.17 µM; IC50 [19]: 4.2 µM; T-C (C6 [20]): 2 days; T-C (A-431 [21]): 2.2 days; T-C (A-431 [22]): 10.8 days
Cn1c([Se][Se]c2c(C(=O)O)c3ccccc3n2C)c(C(=O)O)c2ccccc21		17.4	2.4	8	
CCN(CC)CCn1c([Se][Se]c2c(C(=O)NC)c3ccccc3n2CCN(CC)CC)c(C(=O)NC)c2ccccc21		50	1.7		
O=C(NCc1ccccc1)[C@H](Cc1c([Se][Se]c2[nH]c3ccccc3c2C[C@@H](NC(=O)C(F)(F)F)C(=O)NCc2ccccc2)[nH]c2ccccc12)NC(=O)C(F)(F)F	7	> 50	6.2		
N[C@H](Cc1c([Se][Se]c2[nH]c3ccccc3c2C[C@H](N)C(=O)NCc2ccccc2)[nH]c2ccccc12)C(=O)NCc1ccccc1 (stereo in doubt; 34)	1.3	25.5	3.8		Ki [1]: 2.7 µM; Ki [2]: 5.6 µM; IC50 [14]: 0.6 µM
CNC(=O)c1c([Se][Se]c2[nH]c3ccccc3c2C(=O)NC)[nH]c2ccccc12		8	2.8	1	
CNC(=O)c1c([Se][Se]c2c(C(=O)NC)c3ccccc3n2C)n(C)c2ccccc12	6.1	4.7	0.4	5.5	Ki [1]: 3.1 µM; Ki [2]: 3.9 µM; Ki [6]: 0.8 µM; Ki [7]: 0.6 µM
Cn1c([Se][Se]c2c(C(=O)OC(C)(C)C)c3ccccc3n2C)c(C(=O)OC(C)(C)C)c2ccccc21	> 100	> 31	1.5		
N[C@H](Cc1c([Se][Se]c2[nH]c3ccccc3c2C[C@H](N)C(=O)NCc2ccccc2)[nH]c2ccccc12)C(=O)NCc1ccccc1 (stereo in doubt; 33) [listing 2 of 2 here]					Weight change (A-431 [23]): Weight gain
CCN(CC)CCNC(=O)c1c([Se][Se]c2c(C(=O)NCCN(CC)CC)c3ccccc3n2C)n(C)c2ccccc12		3.4	1.8	19.5	
CCN(CC)CCNC(=O)c1c([Se][Se]c2[nH]c3ccccc3c2C(=O)NCCN(CC)CC)[nH]c2ccccc12		12.8	3.6	8	

— ChEMBL document CHEMBL1129933, “Tyrosine kinase inhibitors. 6. Structure-activity relationships among N- and 3-substituted 2,2'-diselenobis(1H-indoles) for inhibition of protein tyrosine kinases and comparative in vitro and in vivo studies against selected sulfur congeners” (J Med Chem, 1997)
